# In ChEMBL document CHEMBL2380290, “Neonicotinic analogues: selective antagonists for α4β2 nicotinic acetylcholine receptors” (Bioorg Med Chem, 2013):
# Active and inactive are the calls of the source. The rule behind the calls is not given here.
# Key:
# [1] = target: T1, Neuronal acetylcholine receptor; alpha4/beta2 (Homo sapiens, UniProt P17787+P43681); assay: Displacement of [3H]cytisine from human alpha4beta2 nAChR overexpressed in human SHEP cells after 75 mins by liquid scintillation spectrometric analysis; assay type: cell-based
# Procedure, shortened: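 SH-EP1-hα4β2 membrane homogenates (30–50 µg protein) were incubated with 1 nM [3H]cytisine for 75 min at 4 °C in Tris binding saline, pH 7.0. Filtration on PEI-soaked GF/C filters, scintillation counting. Four experiments in triplicate.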
# [2] = target: T2, Neuronal acetylcholine receptor subunit alpha-7 (Homo sapiens, UniProt P36544); assay: Displacement of [125I]alpha-bungarotoxin from human alpha7 nAChR overexpressed in human SH-SY5Y cells after 120 mins by liquid scintillation spectrometric analysis; assay type: cell-based
# [3] = target: Nicotinic acetylcholine receptor alpha4/beta2/alpha5 (Homo sapiens, UniProt P17787+P30532+P43681); assay: Antagonist activity at (alpha4beta2)2alpha5 nAChR (unknown origin) expressed in Xenopus oocytes assessed as inhibition of acetylcholine-induced current after 2 mins by two-electrode voltage clamp assay; assay type: cell-based, Oocyte
# [4] = target: T1, Neuronal acetylcholine receptor; alpha4/beta2; assay: Antagonist activity at (alpha4beta2)2alpha4 nAChR (unknown origin) expressed in Xenopus oocytes assessed as inhibition of acetylcholine-induced current after 2 mins by two-electrode voltage clamp assay; assay type: cell-based, Oocyte
# [5] = target: T1, Neuronal acetylcholine receptor; alpha4/beta2; assay: Antagonist activity at (alpha4beta2)2beta2 nAChR (unknown origin) expressed in Xenopus oocytes assessed as inhibition of acetylcholine-induced current after 2 mins by two-electrode voltage clamp assay; assay type: cell-based, Oocyte
# [6] = target: T2, Neuronal acetylcholine receptor subunit alpha-7; assay: Displacement of [125I]alpha-bungarotoxin from human alpha7 nAChR overexpressed in human SH-SY5Y cells at 1 mM after 120 mins by liquid scintillation spectrometric analysis; assay type: cell-based
# Procedure, shortened: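 Membranes from SH-SY5Y-hα7 cells (30–50 µg protein) were incubated with 1 nM [125I]α-BgTx in Tris binding saline, pH 7.0, for 120 min at 25 °C. […] GF/C filtration, top test concentration 1 mM. […] Four experiments, triplicate.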
# T1 sequence (P17787 whole entry): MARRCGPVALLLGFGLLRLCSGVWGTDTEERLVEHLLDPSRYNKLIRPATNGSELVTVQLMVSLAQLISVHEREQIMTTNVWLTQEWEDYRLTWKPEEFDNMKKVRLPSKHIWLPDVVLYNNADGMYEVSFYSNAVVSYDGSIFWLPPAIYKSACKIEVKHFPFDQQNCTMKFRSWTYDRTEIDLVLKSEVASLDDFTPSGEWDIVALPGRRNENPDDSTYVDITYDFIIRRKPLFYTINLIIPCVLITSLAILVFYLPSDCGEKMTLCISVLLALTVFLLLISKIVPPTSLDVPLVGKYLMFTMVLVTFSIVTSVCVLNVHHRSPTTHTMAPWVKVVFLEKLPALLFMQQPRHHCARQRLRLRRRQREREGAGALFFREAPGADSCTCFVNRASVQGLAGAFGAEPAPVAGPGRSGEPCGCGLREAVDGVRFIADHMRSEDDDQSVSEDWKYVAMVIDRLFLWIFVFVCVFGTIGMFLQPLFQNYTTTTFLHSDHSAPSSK
# T1 sequence (P43681 whole entry): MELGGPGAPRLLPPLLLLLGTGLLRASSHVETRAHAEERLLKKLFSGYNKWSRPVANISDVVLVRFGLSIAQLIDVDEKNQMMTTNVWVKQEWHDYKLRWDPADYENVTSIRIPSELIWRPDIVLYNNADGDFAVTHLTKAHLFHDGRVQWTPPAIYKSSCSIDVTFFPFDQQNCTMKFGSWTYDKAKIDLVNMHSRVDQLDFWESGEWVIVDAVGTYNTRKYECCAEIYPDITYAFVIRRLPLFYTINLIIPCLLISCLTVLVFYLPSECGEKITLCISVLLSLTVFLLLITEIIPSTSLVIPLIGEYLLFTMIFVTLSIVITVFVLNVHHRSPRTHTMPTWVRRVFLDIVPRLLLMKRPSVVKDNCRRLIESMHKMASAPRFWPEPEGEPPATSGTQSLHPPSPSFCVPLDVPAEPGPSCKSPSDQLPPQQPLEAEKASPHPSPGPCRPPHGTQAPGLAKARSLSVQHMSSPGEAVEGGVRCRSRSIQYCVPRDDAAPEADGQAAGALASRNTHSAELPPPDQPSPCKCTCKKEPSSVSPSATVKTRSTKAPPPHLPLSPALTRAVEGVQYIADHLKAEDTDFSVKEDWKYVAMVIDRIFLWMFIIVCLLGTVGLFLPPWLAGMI
# Sequence of Nicotinic acetylcholine receptor alpha4/beta2/alpha5 (P17787 whole entry): as the sequence (P17787 whole entry) above
# Sequence of Nicotinic acetylcholine receptor alpha4/beta2/alpha5 (P43681 whole entry): as the sequence (P43681 whole entry) above
# Sequence of Nicotinic acetylcholine receptor alpha4/beta2/alpha5 (P30532 whole entry): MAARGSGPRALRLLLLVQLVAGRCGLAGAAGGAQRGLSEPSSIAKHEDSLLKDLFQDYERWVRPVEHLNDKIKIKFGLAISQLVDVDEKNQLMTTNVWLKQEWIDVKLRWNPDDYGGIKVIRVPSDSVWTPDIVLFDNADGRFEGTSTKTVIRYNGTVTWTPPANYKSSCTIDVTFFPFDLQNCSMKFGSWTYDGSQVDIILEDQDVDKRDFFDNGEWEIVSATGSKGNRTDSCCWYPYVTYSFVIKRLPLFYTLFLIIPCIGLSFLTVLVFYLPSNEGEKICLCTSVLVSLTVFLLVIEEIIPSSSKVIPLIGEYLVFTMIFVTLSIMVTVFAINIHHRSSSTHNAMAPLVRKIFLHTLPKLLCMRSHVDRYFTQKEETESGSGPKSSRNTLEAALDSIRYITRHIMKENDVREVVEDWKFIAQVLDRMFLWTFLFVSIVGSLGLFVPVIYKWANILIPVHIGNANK
# T2 sequence (P36544 whole entry): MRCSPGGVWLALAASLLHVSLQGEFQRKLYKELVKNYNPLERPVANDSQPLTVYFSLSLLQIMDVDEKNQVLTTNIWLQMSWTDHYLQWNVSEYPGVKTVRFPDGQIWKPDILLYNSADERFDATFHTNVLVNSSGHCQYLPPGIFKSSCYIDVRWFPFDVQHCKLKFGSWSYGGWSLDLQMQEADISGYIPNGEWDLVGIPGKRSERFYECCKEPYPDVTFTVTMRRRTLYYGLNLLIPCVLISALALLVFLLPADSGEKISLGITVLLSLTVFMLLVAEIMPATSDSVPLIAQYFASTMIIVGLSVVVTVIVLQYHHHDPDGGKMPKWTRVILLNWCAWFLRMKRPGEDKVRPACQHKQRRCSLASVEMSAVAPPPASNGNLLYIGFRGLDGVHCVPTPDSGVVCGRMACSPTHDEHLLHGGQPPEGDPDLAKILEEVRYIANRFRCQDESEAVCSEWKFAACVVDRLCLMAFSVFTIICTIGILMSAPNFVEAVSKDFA
Structure (SMILES),IC50 [1] [µM],Ki [1] [µM],IC50 [2] [µM],Ki [2] [µM],IC50 [3] [µM],inhibition [1],inhibition [2],IC50 [4] [µM],IC50 [5] [µM],inhibition [6]
CN1CCC[C@H]1COC(=O)c1ccc(OCc2ccccc2)nc1,0.166,0.0455,59.1,29.5,,,,,,
CN1CCC[C@H]1COC(=O)c1ccc(OCc2ccccc2)cc1,0.0042,0.0012,2.3,1.1,17.8,Dose-dependent effect,Dose-dependent effect,3.6,25.8,
CN1CCC[C@H]1COC(=O)c1cnc2ccccc2c1,0.759,0.217,97.3,48.7,,Dose-dependent effect,Dose-dependent effect,,,
CN1CCC[C@H]1COC(=O)c1cccc(N)c1,0.0284,0.0081,,,480,Dose-dependent effect,Dose-dependent effect,1.02,4.3,inactive
CN1CCC[C@H]1COC(=O)c1ccc(Cl)cc1,0.0394,0.0112,8.9,4.5,6,Dose-dependent effect,Dose-dependent effect,95,3.6,
CN1CCC[C@H]1COC(=O)c1ccccc1,0.0819,0.0234,13.4,6.7,52.3,Dose-dependent effect,Dose-dependent effect,313,2.5,
CN1CCC[C@H]1COC(=O)c1cccc([N+](=O)[O-])c1,1.61,0.46,464,232,,,,,,
CN1CCC[C@H]1COC(=O)c1ccc(Br)cc1,0.0784,0.0224,21.1,10.5,,Dose-dependent effect,Dose-dependent effect,,,
CN1CCC[C@H]1COC(=O)c1ccc(Cl)nc1,0.528,0.151,58.5,29.3,,Dose-dependent effect,Dose-dependent effect,,,
